For 2 compounds, TPE, ED50 and Ratio results are on record in ChEMBL document CHEMBL1126893, “Synthesis and CLOGP correlation of imidooxy anticonvulsants” (J Med Chem, 1993).

For test [1], the system named is Mus musculus. Description: Time of peak effect of toxicity of compound was measured by both MES and sc Met test in mice. The class given is functional. In short, it runs like this: (§1)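 Phase II quantification in mice after ip dosing. ED50 (scMet or MES) measured at the time of peak effect. TD50 (rotorod neurologic deficit) measured at the time of peak neurologic deficit. Medians and 95% confidence limits by the Litchfield-Wilcoxon method. Protective index = TD50/ED50. Time of peak effect determined in the MES or scMet test.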

In a further test the test system is Rattus norvegicus. Nature of the test: Effective dose was measured in rat by subcutaneous pentylenetetrazole method by ip administration; NE= Not effective. The class given is functional, organism-based.
Test [2] concerns Mus musculus. Description: Time of peak effect of activity of compound was measured by both MES and sc Met test in mice. The format is functional. The method, boiled down: as §1
Test [3] deals with Mus musculus. Nature of the test: Anticonvulsant activity was measured by maximal electroshock test on mice at 2 hr at the dose of 50 mg/kg; number of animals protected/number of animals tested, 2/4. The format is functional.
For test [4], the system named is Mus musculus. Nature of the test: Anticonvulsant activity was measured by rotarod toxicity test on mice at 2 hr at the dose of 50 mg/kg; number of animals protected/number of animals tested, 0/4. The class given is functional.
For test [5], the system named is Mus musculus. Description: Anticonvulsant activity was measured by rotarod toxicity test on mice at 4 hr at the dose of 100 mg/kg; number of animals protected/number of animals tested, 0/4. The format is functional.
In test [6] the test system is Mus musculus. Nature of the test: Anticonvulsant activity was measured by rotarod toxicity test on mice at 30 min at the dose of 300 mg/kg; number of animals protected/number of animals tested, 0/4. The class given is functional.
For test [7], the system named is Mus musculus. Description: Anticonvulsant activity was measured by maximal electroshock test on mice at 4 hr at the dose of 100 mg/kg; number of animals protected/number of animals tested, 0/3. The class given is functional.
Test [8] concerns Mus musculus. Description: Anticonvulsant activity was measured by maximal electroshock test on mice at 30 min at the dose of 100 mg/kg; number of animals protected/number of animals tested, 1/3. The class given is functional.
Test [9] deals with Mus musculus. Nature of the test: Anticonvulsant activity was measured by maximal electroshock test on mice at 30 min at the dose of 300 mg/kg; number of animals protected/number of animals tested, 1/1. The format is functional.
Test [10] deals with Mus musculus. Description: Anticonvulsant activity was measured by rotarod toxicity test on mice at 30 min at the dose of 100 mg/kg; number of animals protected/number of animals tested, 0/8. The format is functional.
Test [11] relates to Mus musculus. Description: Anticonvulsant activity was measured by rotarod toxicity test on mice at 4 h at the dose of 300 mg/kg; number of animals protected/number of animals tested, 0/2. The format is functional.
Test [12] concerns Mus musculus. Nature of the test: Anticonvulsant activity was measured by maximal electroshock test on mice at 4 hr at the dose of 50 mg/kg; number of animals protected/number of animals tested, 0/4. The format is functional.
Test [13] deals with Mus musculus. Description: Anticonvulsant activity was measured by rotarod toxicity teston mice at 0.25 hr at the dose of 50 mg/kg; number of animals protected/number of animals tested, 0/4. The class given is functional.
The test system of test [14] is Mus musculus. Nature of the test: Anticonvulsant activity was measured by rotarod toxicity test on mice at 4 hr at the dose of 50 mg/kg; number of animals protected/number of animals tested, number of animals protected/number of animals tested, 0/4. The format is functional.
For test [15], the system named is Mus musculus. Nature of the test: Anticonvulsant activity was measured by maximal electroshock test on mice at 4 hr at the dose of 300 mg/kg; number of animals protected/number of animals tested, 0/1. The format is functional.
In test [16] the test system is Mus musculus. Description: Anticonvulsant activity was measured by subcutaneous pentylenetetrazole test on mice at 4 h at the dose of 300 mg/kg; number of animals protected/number of animals tested, 0/1. The format is functional.
Test [17] deals with Mus musculus. Description: Anticonvulsant activity was measured by subcutaneous pentylenetetrazole test on mice at 30 min at the dose of 100 mg/kg; number of animals protected/number of animals tested, 2/5. The format is functional.
In test [18] the test system is Mus musculus. Nature of the test: Anticonvulsant activity was measured by subcutaneous pentylenetetrazole test on mice at 4 hr at the dose of 100 mg/kg; number of animals protected/number of animals tested, 0/1. The format is functional.
For test [19], the system named is Mus musculus. Description: Anticonvulsant activity was measured by subcutaneous pentylenetetrazole test on mice at 30 min at the dose of 300 mg/kg; number of animals protected/number of animals tested, 5/5. The format is functional.
The test system of test [20] is Mus musculus. Description: Anticonvulsant activity was measured by maximal electroshock test on mice at 0.25 hr at the dose of 50 mg/kg; number of animals protected/number of animals tested, 0/4. The class given is functional.
The subject of test [21] is Mus musculus. Description: Anticonvulsant activity was measured by maximal electroshock test on mice at 0.50 hr at the dose of 50 mg/kg; number of animals protected/number of animals tested, 0/4. The class given is functional.
The test system of test [22] is Mus musculus. Description: Anticonvulsant activity was measured by rotarod toxicity teston mice at 0.50 hr at the dose of 50 mg/kg; number of animals protected/number of animals tested, 0/4. The class given is functional.

Activity calls are given as the source filed them. No cut-off for these calls is given here.

Consider `O=C1NC(=O)C(c2ccccc2)(c2ccccc2)N1` [PHENYTOIN], for which the TPE is recorded as 2 in the test with Mus musculus [1] and 2 toxicity in the test with Mus musculus [2]. Further, in the test on Rattus norvegicus, the ED50 result is “inactive”.

Turning to `O=C1CC2(CCCC2)C(=O)N1OCc1ccccc1C(F)(F)F`, the Ratio in the test with Mus musculus [3] stood at 2; in the test on Mus musculus [4] it was 0; in the test with Mus musculus [5], 0; in the test on Mus musculus [6] it was 0; with Mus musculus [7] it was 0; in the test with Mus musculus [8], 1. Moreover, the Ratio in the test with Mus musculus [9] was determined as 1; with Mus musculus [10] it was 0; in the test with Mus musculus [11] it was 0; in the test with Mus musculus [12], 0; in the test with Mus musculus [13] it was 0; in the test on Mus musculus [14], 0. For the same compound, the Ratio is 0 in the test with Mus musculus [15]; 0 in the test with Mus musculus [16]; 2 with Mus musculus [17]; 0 with Mus musculus [18]; 5 in the test on Mus musculus [19]; 0 in the test on Mus musculus [20]. Moreover, the Ratio in the test on Mus musculus [21] and in the test on Mus musculus [22] was 0 each time.
